Results published in ChEMBL document CHEMBL1148336, “3-Aminopyrazole inhibitors of CDK2/cyclin A as antitumor agents. 1. Lead finding” (J Med Chem, 2004).
In brackets after ≈: the same amount, converted by molar mass.

Columns and labels:
[1] = target: Vascular endothelial growth factor receptor 3 (Homo sapiens, UniProt P35916); assay: Inhibition of Vascular endothelial growth factor receptor 3
Outline: (§1)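 Radiometric kinase assay. Enzyme (0.7–100 nM) and substrate (5Km) incubated with ATP/33P-γ-ATP (2Km) and compound serially diluted 3-fold from 10 to 0.0015 μM, 1% DMSO, 30–90 min at room temperature. Product separated by SPA, Dowex or phosphocellulose filter, then counted.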

[2] = target: Tyrosine-protein kinase Lyn (Homo sapiens, UniProt P07948); assay: Inhibition of Protein tyrosine kinase Lyn; outline: as §1
Rattus norvegicus [3] = assay: In vivo half-life period for compound after oral (po) administration at a dose of 10 mg/kg was measured in rats; assay type: ADME, organism-based; parameters: dose 10 mg/kg, route oral
Outline: (§2)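 Male Sprague Dawley rats (~270), fasted overnight, received a single iv or oral dose in PEG400, 4% Tween 80/dextrose (60:40), three rats per route. Jugular/catheter blood was drawn predose and at 5, 15 and 30 min and 1, 2, 4, 6 and 24 h, and plasma was analysed by LC/MS/MS. Analysis was noncompartmental: Cmax/Tmax observed, AUC by linear trapezoidal rule, and F from dose-normalized oral/iv AUC.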

Rattus norvegicus [4] = assay: Maximal concentration in male Sprague-Dawley rats after 10 mg/kg oral dose; assay type: ADME, organism-based; parameters: dose 10 mg/kg, route oral; details: in vivo; outline: as §2
[5] = target: Cyclin-dependent kinase 4/cyclin D1 (Homo sapiens, UniProt P11802)
[6] = Ability of compound to bind to plasma protein was evaluated in HSA cells; assay type: ADME, cell-based; details: mouse, HSA cells (so in the source), read-out: PPB
Outline: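 HPLC retention time measured on a column coupled with human serum albumin. Percent bound is assigned by comparing the retention time with those of known standards.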

[7] = target: CDC7/DBF4 (Cell division cycle 7-related protein kinase/Activator of S phase kinase) (Homo sapiens, UniProt O00311); assay: Inhibition of CDC7/DBF4 kinase activity; assay type: protein-complex assay
Outline: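 Recombinant CDC7/DBF4 (insect cells), 18 nM, with MCM2 substrate in 50 mM Hepes pH 7.5, 5 mM MgCl2, 1 mM DTT, 3 μM NaVO3. ATP/33P-γ-ATP at 2Km, substrate at 5Km, 1% DMSO, compound 10 to 0.0015 μM in 3-fold steps, 30–90 min at room temperature. SPA bead capture.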

[8] = Solubility of compound was determined in buffer at a pH of 7; assay type: physicochemical; details: pH 7
Outline: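 Nonequilibrium turbidimetric solubility. 10 mM DMSO stock was diluted into pH 7 buffer (2.5% DMSO), and turbidity was read at 50 and 250 μM. Solubility is the average of the highest clear and lowest turbid concentrations.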

[9] = target: Serine/threonine-protein kinase Chk1 (Homo sapiens, UniProt O14757); assay: Inhibition of Serine/threonine-protein kinase Chk1
Outline: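 ATP/33P-γ-ATP 2Km, substrate 5Km, 1% DMSO, compound 10–0.0015 μM, 30–90 min at room temperature. SPA.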

[10] = target: RAC-alpha serine/threonine-protein kinase (Homo sapiens, UniProt P31749); assay: Inhibition of Protein kinase B (Akt-1)
Outline: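 Recombinant AKT-1 (insect cells), 5 nM, with AKTtide in 10 mM Tris-HCl pH 7.4, 10 mM MgCl2, 7.4 mM DTT. ATP/33P-γ-ATP at 2Km, substrate at 5Km, 1% DMSO. 3-fold dilutions from 10 μM, 30–90 min at room temperature. Dowex resin separation, supernatant radioactivity counted.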

[11] = target: Tyrosine-protein kinase ZAP-70 (Homo sapiens, UniProt P43403); assay: Inhibition of Zeta-chain (TCR) associated protein kinase 70 kDa (ZAP70); outline: as §1
[12] = target: Insulin-like growth factor 1 receptor (Homo sapiens, UniProt P08069); assay: Inhibition of Insulin-like growth factor I receptor
Outline: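 IGF1R (6 nM, insect-cell recombinant) phosphorylating IRStide in 50 mM Hepes pH 7.5, 3 mM MnCl2, 1 mM DTT, 3 μM NaVO3. 33P-ATP mix at 2Km, substrate 5Km, 1% DMSO. Compound in 3-fold series from 10 μM, 30–90 min at room temperature. SPA counting.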

[13] = target: Vascular endothelial growth factor receptor 2 (Homo sapiens, UniProt P35968); assay: Inhibition of VEGFR-2 kinase activity; outline: as §1
[14] = target: Fibroblast growth factor receptor 1 (Homo sapiens, UniProt P11362); assay: Inhibition of Fibroblast growth factor receptor 1
Outline: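 Radiolabelled ATP at 2Km, substrate 5Km, 1% DMSO, compound 10 to 0.0015 μM, 30–90 min at room temperature. SPA capture.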

Tyrosine-protein kinase Lyn, sequence (P07948 whole entry): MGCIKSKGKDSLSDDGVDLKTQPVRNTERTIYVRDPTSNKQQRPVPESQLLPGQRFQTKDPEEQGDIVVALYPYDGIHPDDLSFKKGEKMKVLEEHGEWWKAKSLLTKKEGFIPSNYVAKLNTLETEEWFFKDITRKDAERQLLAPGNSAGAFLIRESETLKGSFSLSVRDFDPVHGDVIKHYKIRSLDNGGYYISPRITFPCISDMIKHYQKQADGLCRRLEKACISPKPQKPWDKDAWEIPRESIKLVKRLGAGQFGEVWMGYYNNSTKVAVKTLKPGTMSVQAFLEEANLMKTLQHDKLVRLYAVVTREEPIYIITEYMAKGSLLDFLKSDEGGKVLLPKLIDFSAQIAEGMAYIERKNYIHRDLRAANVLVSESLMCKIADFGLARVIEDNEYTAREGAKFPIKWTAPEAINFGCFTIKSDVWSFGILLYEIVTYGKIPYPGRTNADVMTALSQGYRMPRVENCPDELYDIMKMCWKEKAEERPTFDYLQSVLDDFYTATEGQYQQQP
RAC-alpha serine/threonine-protein kinase, sequence (P31749 whole entry): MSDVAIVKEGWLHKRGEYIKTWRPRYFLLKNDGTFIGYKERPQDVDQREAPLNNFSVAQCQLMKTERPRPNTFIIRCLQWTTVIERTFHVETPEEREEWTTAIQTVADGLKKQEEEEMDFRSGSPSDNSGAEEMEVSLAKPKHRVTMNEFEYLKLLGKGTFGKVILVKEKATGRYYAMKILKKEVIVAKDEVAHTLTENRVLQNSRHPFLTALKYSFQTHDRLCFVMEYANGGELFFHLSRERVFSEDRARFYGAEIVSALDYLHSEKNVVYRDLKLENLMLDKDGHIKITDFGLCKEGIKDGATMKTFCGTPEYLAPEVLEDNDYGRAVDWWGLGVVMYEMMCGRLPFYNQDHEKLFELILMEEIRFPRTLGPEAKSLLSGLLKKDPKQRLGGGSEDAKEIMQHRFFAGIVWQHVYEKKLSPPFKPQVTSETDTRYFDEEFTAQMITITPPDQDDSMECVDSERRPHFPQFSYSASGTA
Vascular endothelial growth factor receptor 2, sequence (P35968 whole entry): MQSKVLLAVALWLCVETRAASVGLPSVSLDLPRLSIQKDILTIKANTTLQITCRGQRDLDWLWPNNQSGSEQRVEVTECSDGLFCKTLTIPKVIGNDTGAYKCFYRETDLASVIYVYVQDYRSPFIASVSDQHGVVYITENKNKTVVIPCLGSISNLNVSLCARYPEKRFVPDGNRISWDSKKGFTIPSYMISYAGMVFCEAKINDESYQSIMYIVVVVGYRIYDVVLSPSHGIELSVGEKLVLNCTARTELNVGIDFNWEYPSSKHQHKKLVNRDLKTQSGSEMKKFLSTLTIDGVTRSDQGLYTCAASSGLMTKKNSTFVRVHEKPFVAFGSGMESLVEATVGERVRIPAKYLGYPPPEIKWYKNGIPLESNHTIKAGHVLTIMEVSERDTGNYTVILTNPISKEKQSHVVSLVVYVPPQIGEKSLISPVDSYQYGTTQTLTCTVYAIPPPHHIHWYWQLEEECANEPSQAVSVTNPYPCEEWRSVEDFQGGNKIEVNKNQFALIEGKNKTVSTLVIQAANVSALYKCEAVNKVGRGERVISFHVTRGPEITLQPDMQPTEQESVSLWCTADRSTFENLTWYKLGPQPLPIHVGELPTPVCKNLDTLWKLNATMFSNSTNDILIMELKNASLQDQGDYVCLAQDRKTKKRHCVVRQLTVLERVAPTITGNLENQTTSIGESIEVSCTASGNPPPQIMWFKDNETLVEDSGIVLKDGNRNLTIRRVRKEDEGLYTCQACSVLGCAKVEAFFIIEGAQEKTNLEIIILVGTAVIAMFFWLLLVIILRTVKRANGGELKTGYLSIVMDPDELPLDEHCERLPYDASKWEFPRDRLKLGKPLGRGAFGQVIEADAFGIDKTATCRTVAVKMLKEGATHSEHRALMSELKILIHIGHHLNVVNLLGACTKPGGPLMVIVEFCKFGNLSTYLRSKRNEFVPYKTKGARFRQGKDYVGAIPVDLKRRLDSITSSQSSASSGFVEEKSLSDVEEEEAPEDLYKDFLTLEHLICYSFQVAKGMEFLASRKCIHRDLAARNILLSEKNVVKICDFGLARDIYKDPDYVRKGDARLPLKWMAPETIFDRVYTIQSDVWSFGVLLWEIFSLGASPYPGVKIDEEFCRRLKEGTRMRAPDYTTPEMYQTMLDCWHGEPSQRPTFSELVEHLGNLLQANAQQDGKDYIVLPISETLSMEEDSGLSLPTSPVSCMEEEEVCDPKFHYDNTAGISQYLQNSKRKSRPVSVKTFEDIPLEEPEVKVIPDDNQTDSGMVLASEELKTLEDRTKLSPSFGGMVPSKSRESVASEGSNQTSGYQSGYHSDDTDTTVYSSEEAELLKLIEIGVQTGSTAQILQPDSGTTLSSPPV
Vascular endothelial growth factor receptor 3, sequence (P35916 whole entry): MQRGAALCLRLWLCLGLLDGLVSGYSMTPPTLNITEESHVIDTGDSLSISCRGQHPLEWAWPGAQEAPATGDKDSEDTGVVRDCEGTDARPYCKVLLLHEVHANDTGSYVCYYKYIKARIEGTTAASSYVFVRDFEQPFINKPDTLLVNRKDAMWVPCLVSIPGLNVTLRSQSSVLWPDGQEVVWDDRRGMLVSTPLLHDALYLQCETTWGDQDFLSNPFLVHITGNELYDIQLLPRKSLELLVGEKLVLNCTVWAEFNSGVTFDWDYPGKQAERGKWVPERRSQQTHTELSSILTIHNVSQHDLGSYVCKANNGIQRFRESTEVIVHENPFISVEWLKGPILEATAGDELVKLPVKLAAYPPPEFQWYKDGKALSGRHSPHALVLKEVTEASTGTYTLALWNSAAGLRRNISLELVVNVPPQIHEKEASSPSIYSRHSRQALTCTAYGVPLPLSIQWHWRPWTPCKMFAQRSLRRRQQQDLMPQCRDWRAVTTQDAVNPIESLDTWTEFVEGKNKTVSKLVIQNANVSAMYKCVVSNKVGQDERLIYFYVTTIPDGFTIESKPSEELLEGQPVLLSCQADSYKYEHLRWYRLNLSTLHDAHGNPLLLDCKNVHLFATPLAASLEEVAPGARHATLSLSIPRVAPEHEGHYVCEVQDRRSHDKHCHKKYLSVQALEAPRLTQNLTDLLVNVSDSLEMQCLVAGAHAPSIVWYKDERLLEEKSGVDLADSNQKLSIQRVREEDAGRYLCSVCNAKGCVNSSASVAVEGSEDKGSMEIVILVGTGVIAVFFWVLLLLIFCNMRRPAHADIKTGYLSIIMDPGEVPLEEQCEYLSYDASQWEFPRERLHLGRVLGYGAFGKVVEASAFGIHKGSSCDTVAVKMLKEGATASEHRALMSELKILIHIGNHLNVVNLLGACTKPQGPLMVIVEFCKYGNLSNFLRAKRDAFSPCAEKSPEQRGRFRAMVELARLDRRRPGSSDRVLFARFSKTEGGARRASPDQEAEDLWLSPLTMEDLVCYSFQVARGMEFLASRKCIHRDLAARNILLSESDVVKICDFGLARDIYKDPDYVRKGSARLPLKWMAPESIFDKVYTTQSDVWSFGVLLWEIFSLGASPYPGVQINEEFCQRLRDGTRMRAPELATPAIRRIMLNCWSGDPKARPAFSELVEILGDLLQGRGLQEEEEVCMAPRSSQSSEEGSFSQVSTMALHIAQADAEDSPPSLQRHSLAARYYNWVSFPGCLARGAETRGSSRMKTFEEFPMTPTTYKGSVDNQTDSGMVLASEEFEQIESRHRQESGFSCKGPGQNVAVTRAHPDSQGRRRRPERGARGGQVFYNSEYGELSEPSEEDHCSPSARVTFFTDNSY
Insulin-like growth factor 1 receptor, sequence (P08069 31-736 limits assumed): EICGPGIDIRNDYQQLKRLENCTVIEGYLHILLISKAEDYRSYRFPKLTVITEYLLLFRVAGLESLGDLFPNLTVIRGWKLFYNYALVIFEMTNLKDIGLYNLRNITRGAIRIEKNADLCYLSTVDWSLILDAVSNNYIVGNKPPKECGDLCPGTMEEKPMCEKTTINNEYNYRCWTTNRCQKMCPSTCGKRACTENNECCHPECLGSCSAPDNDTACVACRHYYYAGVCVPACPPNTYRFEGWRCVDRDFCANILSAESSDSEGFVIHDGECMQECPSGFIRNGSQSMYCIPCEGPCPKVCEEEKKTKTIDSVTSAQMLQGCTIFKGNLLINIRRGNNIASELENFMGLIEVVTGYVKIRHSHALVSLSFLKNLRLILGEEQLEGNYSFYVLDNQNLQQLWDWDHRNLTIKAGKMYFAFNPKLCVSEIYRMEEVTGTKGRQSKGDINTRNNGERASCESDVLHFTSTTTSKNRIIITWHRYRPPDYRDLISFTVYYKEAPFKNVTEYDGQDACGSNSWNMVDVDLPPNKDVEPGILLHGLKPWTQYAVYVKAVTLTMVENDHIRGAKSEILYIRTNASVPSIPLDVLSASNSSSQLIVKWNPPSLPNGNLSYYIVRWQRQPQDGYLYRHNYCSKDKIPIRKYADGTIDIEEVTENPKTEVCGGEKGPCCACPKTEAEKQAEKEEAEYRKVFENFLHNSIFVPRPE
Insulin-like growth factor 1 receptor, sequence (P08069 741-1367 limits assumed): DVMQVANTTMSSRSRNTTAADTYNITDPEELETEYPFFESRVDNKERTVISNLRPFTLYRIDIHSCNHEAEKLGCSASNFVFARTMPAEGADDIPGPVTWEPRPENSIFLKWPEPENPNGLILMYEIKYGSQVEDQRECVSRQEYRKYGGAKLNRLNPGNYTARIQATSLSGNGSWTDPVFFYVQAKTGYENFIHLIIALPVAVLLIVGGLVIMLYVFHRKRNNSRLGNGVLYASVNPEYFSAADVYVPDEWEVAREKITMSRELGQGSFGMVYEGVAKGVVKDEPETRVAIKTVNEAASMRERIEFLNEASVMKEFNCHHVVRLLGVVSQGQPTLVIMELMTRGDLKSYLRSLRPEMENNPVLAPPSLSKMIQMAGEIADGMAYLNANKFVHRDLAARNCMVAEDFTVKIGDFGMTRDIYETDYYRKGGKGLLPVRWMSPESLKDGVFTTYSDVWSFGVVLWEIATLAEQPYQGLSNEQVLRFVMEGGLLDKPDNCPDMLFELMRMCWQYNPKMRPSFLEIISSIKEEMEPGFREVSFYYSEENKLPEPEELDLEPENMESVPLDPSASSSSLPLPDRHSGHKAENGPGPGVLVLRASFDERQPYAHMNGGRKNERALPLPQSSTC

IC50 [1]: > 10 µM | IC50 [2]: > 10 µM | T1/2 (Rattus norvegicus [3]): 2.38 h | Cmax (Rattus norvegicus [4]): 9.63 µM | IC50 [5]: > 10 µM | fraction unbound [6]: 0.01 | IC50 [7]: > 10 µM | solubility [8]: 22 µM (≈ 6.41 µg/mL) | IC50 [9]: > 10 µM | IC50 [10]: > 10 µM | IC50 [11]: > 10 µM | IC50 [12]: > 10 µM | IC50 [13]: > 10 µM | IC50 [14]: > 10 µM
SMILES: O=C(Cc1ccc2ccccc2c1)Nc1cc(C2CC2)n[nH]1
